Results of several laboratories.
Lines come from different studies, so protocols differ.
MAP3K11: Mitogen-activated protein kinase kinase kinase 11 (MAP3K11, Homo sapiens, UniProt Q16584)
MET M1250T: Hepatocyte growth factor receptor (MET, Homo sapiens, UniProt P08581, M1250T)
CDKL1: Cyclin-dependent kinase-like 1 (CDKL1, Homo sapiens, UniProt Q00532)
ULK1: Serine/threonine-protein kinase ULK1 (ULK1, Homo sapiens, UniProt O75385)

| Structure (SMILES) | target | test | test system | setting | endpoint | result |
| --- | --- | --- | --- | --- | --- | --- |
| NS(=O)(=O)c1ccc(CNc2nc(Nc3cccc(NC(=O)N4CCCC4)c3)ncc2C2CC2)cc1 | MAP3K11 | enzyme activity, inhibitor, radiometric |  | 1 µM | remaining activity | 72% |
| Nc1ncnc2occ(-c3ccc(NC(=O)Nc4cc(C(F)(F)F)ccc4F)cc3)c12 | Serine/threonine-protein kinase 36 (STK36, Homo sapiens, UniProt Q9NRP7) | cell-free assay, inhibitor |  | 20 µM | remaining signal | 87% |
| Cc1cnc(NC2CCOCC2)nc1-n1cnc(C(=O)NC(CN)c2cc(F)cc(Cl)c2)c1 (stereo not shown) | MET M1250T | enzyme activity, inhibitor, radiometric |  | 1 µM | remaining activity | 100% |
| CCN1CCN(Cc2ccc(NC(=O)c3ccc(C)c(Oc4ccnc5[nH]ccc45)c3)cc2C(F)(F)F)CC1 | Eukaryotic elongation factor 2 kinase (EEF2K, Homo sapiens, UniProt O00418) | target engagement in cells, inhibitor, chemoproteomics | Huh-7 | 10 µM | inhibition | -20.2% |
| Cn1c2c(c3ccccc31)C(C#N)C(C)(C)NC2=O (stereo not shown) | CDKL1 | thermal stability, DSF |  | 10 µM | ΔTm | -0.1 °C |
| O=S1(=O)O[C@@H]2[C@H](O)[C@@H](O)[C@H](O)[C@@H](CO)[C@@H]2O1 | Lysosomal alpha-glucosidase (GAA, Homo sapiens, UniProt P10253) | enzyme activity, inhibitor |  | pH 4.8 | kinact/KI | 1070 M⁻¹ s⁻¹ |
| Cn1c2c(c3ccc(Cl)c(Cl)c31)C(C#N)C(C)(C)NC2=O (stereo not shown) | CDKL1 | thermal stability, DSF |  | 10 µM | ΔTm | 0 °C |
| c1cc(-c2nnc3scnn23)ccn1 | Type II inositol 1,4,5-trisphosphate 5-phosphatase (Homo sapiens, UniProt P32019) | enzyme activity, inhibitor |  |  | Emax | 100% |
| c1cc(CN2CCOCC2)cc(Nc2ncc(C3CC3)c(NCCc3c[nH]cn3)n2)c1 | MAP3K11 | enzyme activity, inhibitor, radiometric |  | 1 µM | remaining activity | 27% |
| Cn1c2c(c3ccc(Cl)c(Cl)c31)C(C#N)C1(CCNCC1)NC2=O (racemic) | CDKL1 | thermal stability, DSF |  | 10 µM | ΔTm | 0.9 °C |
| Cc1ccc(NC(=O)c2ccc(C)c(C(F)(F)F)c2)cc1C#Cc1nn(C2CCC(O)CC2)c2ncnc(N)c12 (stereo not shown) | Hepatocyte growth factor receptor (MET, Homo sapiens, UniProt P08581) | cell-free assay |  | 10 µM | remaining signal | 133% |
| NS(=O)(=O)c1ccc(CNc2ccnc(Nc3cccc(CN4CCOCC4)c3)n2)cc1 | ULK1 | enzyme activity, inhibitor, radiometric |  | 1 µM | remaining activity | 92% |
| Cc1cc(NC(=O)c2cccc3cc(-c4cccc5[nH]nc(N)c45)ccc23)ccc1F | MET M1250T | enzyme activity, inhibitor |  | 0.1 µM | activity vs control | 113% |
| Cn1c2c(c3ccc(Cl)c(Cl)c31)C(C#N)C1(CCCC1)NC2=O (stereo not shown) | CDKL1 | thermal stability, DSF |  | 10 µM | ΔTm | 0 °C |
| NS(=O)(=O)c1ccc(CNc2nc(Nc3cccc(CN4CCOCC4)c3)ncc2Br)cc1 | ULK1 | enzyme activity, inhibitor, radiometric |  | 1 µM | remaining activity | 50% |
| Cn1c2c(Cl)c(Cl)ccc2c2cc[nH]c(=O)c21 | TRAF2 and NCK-interacting protein kinase (TNIK, Homo sapiens, UniProt Q9UKE5) | thermal stability, DSF |  | 10 µM | ΔTm | 0.7 °C |
| Cc1nn(CC(F)(F)F)cc1Nc1ncc(C2CC2)c(NCCc2c[nH]cn2)n1 | ULK1 | enzyme activity, inhibitor, radiometric |  | 1 µM | remaining activity | 78% |
| Cn1c2c(c3ccc(Cl)c(Cl)c31)C(C#N)C1(CCCCC1)NC2=O (racemic) | CDKL1 | thermal stability, DSF |  | 10 µM | ΔTm | 0.4 °C |
| Cc1nn(CC(F)(F)F)cc1Nc1ncc(Br)c(NCCc2cnc[nH]2)n1 | ULK1 | enzyme activity, inhibitor, radiometric |  | 1 µM | remaining activity | 20% |
